T cell HTS = T cell immune modulators affecting CD8 T cell-vesicle binding. 2C CD8+ T cell-vesicle binding, flow cytometry; active compounds read low. response (vesicle binding), % at 7 µM. hit rate 0.068% among 330,000. AID 2052;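 active means response, share of CD8 T cells binding vesicles, and their 90th percentile fluorescence all below set limits, cut at about 80% in these data, passing the limit was not always enough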;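 further: values below 100% mean blocked vesicle binding to the CD8+ T cells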
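incubation = binding step 1.5 h, 37 °C, antibody labelling 20 min, ice | test system = 2C mouse CD8+ T cells | read-out basis = percent CD8+ FL2 mean versus row control | controls = Peptide-free naked vesicles (low) and QL9 vesicles with 0.7% DMSO vehicle (high) | detection = flow cytometry of vesicle-bound cells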
Glyco luc inh = blocks N-linked glycosylation in D54 reporter cells | D54 ERlucT glycosylation luciferase reporter, 24 h; percent of 100 nM tunicamycin response | reporter increase, % at 12.5 µM | hit rate 0.23% among 360,000 | AID 588692;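 active means mean luciferase reporter signal, scaled so untreated is 0 and the glycosylation-blocking control 100, at or above a set limit in every replicate; inconclusive means mean reaches the limit but not every replicate does; inactive means mean below the limit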;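 further: luciferase carries N-glycosylation sites so blocking glycosylation raises the light; 0% = median of neutral control wells and 100% = median of 100 nM tunicamycin wells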
ALR H2O2 inh = inhibitors of human sulfhydryl oxidase ALR | inhibition, % (no concentration beside the values) | hit rate 3.8% among 290,000 | purified ALR, DTT oxidation, H2O2 HRP-luminol luminescence | P55789;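 active means mean replicate inhibition above about 79%, with every replicate also reaching it, limit read from the data; inconclusive means only one of the two criteria met; inactive means mean below limit and not every replicate reaching it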
Target sequence (P55789 whole entry, looked up): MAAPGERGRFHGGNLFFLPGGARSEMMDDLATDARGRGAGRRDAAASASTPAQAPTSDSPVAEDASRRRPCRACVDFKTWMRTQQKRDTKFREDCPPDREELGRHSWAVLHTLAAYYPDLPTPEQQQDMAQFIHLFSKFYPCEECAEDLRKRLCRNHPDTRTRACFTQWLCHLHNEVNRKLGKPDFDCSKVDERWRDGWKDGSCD
* hit, by the source's call; i = inactive; ? = inconclusive; · = no result shown. This is one part of a sample in which hits are shown more often than they occur.

SMILES	T cell HTS	Glyco luc inh	ALR H2O2 inh
CCOc1cc(/C=N/NC(=O)c2ccc(=O)n(C)c2)ccc1O	305.7	-0.1	98.9*
CCCc1nc2sc3c(c2c(=O)[nH]1)CCCC3	211.9	0.6	10.9
Cc1cccnc1Nc1nc(-c2ccc(O)cc2O)cs1	357.4	2.4	76.6*
CCc1nc(SCC(=O)Nc2nc3c(s2)CCCC3)c2ccccc2n1	281.2	2.6	99.3*
Cn1cc(SCC(=O)Nc2ccc3c(c2)OCCO3)c2ccccc21	452.3	0.5	98.5*
O=C(O)CCc1nnc(SCC(=O)Nc2ccc(Br)cc2)[nH]c1=O	310.5	2.9	26.6
Cc1ccc(N(CC(=O)NCc2ccco2)C(=O)CCC(=O)Nc2ccccn2)c(C)c1	388.4	0.6	3.8
O=C1CC(c2ccccc2)CC(O)=C1C=Nc1ccccc1Cl (stereo not given)	281.8	0.7	8.0
CC(C)C1Cc2c(sc3c2c(=O)n(-c2ccccc2)c2n[nH]c(=S)n32)CO1 (stereo not given)	239.8	2.8	93.7*
CC(=O)OC1CCC2(C)C(CCC3C2CC(=O)C2(C)C3CC(C3CCCC3=O)C2C(C)=O)C1 (stereo not given)	·	-2.3	·
Cc1ccc(NC(=S)N2CCN(S(C)(=O)=O)CC2)cc1Cl	172.6	-0.5	-6.3
Cc1cc(C(=O)NNc2cc(Cl)ccc2Cl)no1	164.4	2.7	·
NC(=O)c1ccc(NC(=O)CSc2cn(CC(=O)N3CCOCC3)c3ccccc23)cc1	294.9	1.6	98.9*
O=C(/C=C/c1ccc2c(c1)OCO2)c1ccc(F)cc1	·	3.1	5.5
CC(C)(C)C(=O)Nc1nnc(SCC(=O)NC2CCCCC2)s1	210.9	1.6	-9.2
CCn1cnc2c1c(=O)n(Cc1ccc(C(=O)OC)cc1)c(=O)n2Cc1ccccc1	298.2	2.1	-4.1
CCOc1ccc(C(c2nnnn2C(C)(C)C)N2CCN(C(=O)c3ccco3)CC2)cc1 (stereo not given)	215.9	-0.4	-6.2
CCOC(=O)c1c(NC(=O)CSc2nnc(C)c(=O)[nH]2)sc2c1CCCC2	553.8	1.9	20.4
COc1ccc(C(=O)C2CCCN(S(=O)(=O)c3ccccc3F)C2)c(C)c1 (stereo not given)	273.3	-0.6	-2.0
CC(=O)NS(=O)(=O)c1ccc(NC(=O)c2cc(-c3ccc(C)c(C)c3)nc3ccccc23)cc1	230.5	-0.6	97.4*
O=C(NCC1CCCO1)c1ccc2c(c1)N(Cc1ccc(Cl)cc1)CCS2 (stereo not given)	·	-2.2	·
CN(C)c1ccc(/C=N/NC(=O)c2ccc3c(c2)OCO3)cc1	253.7	1.8	97.5*
CCCN(CC(=O)Nc1ccccc1C)C(=O)CCCc1c[nH]c2ccccc12	146.0	-1.7	-2.3
COC(=O)CSc1nnc2n(-c3ccc(OC)cc3)c(=O)c3c4c(sc3n12)CCCCC4	427.0	0.2	-3.4
Fc1cccc(Nc2nc3ccccc3n3nnnc23)c1	581.2	1.8	-0.6
SMILES	T cell HTS	Glyco luc inh	ALR H2O2 inh
O=S(=O)(c1ccc(-c2csc(-c3cccnc3)n2)cc1)N1CCCC1	326.0	3.5	96.6*
CC(Sc1nc2c(c(=O)[nH]1)CCCC2)C(=O)Nc1ccc(Br)cn1 (stereo not given)	154.0	1.7	2.3
O=C1SCCC1NS(=O)(=O)c1ccccc1[N+](=O)[O-] (stereo not given)	213.8	3.3	-8.3
N#CC1=C(N)SC2(CCCCC2)SC1c1ccccc1 (stereo not given)	433.4	-2.4	93.6*
Cc1cccc(N2CCN(C(=O)Cc3ccccc3[N+](=O)[O-])CC2)c1C	134.4	0.4	-10.0
CCC(C)(C)C1CCc2c(sc(NC(=O)c3ccccc3C(=O)O)c2C#N)C1 (stereo not given)	341.4	-1.1	62.9
CC(C)c1ccc(NC2CCCN(C(=O)CN3CCOC3=O)C2)cc1 (stereo not given)	582.4	-0.5	71.9
O=C(Nc1nc2c(s1)CCCC2)c1ccc2ncsc2c1	536.8	-11.6	43.2
COc1cc2sc3cc(NCc4ccc5c(c4)OCO5)ccc3c(=O)c2cc1OC	978.2	12.9	0.4
Cc1[nH]c2ccc(C(=O)N3CCN(Cc4ccccc4)CC3)cc2c1C	210.8	-4.2	-1.3
COCCn1c(N2CCCC2)nc2c1c(=O)[nH]c(=O)n2C	204.9	0.9	14.0
Oc1cccc(/C=N/n2c(C3CCCCC3)n[nH]c2=S)c1	327.0	2.2	12.6
C/C(CC(=O)Nc1ccc2c(c1)OCCO2)=N\NC(=O)C(=O)Nc1ccccc1C	194.0	-1.5	7.6
O=C(NNC(=S)NC(=O)c1ccccc1[N+](=O)[O-])c1ccccc1Cl	271.1	0.7	5.1
C=CCn1c(C)cc(C(=O)CSc2nnc3n(CCC)c(=O)c4ccccc4n23)c1C	·	-1.7	·
Cc1ccc(OC(=O)COc2ccccc2)c(-n2nc3ccccc3n2)c1	499.0	-2.6	2.0
Clc1ccccc1CSc1snnc1-c1ccccc1	310.6	-3.3	97.7*
Cc1cc(-c2nc3ccccc3[nH]2)ccc1N	293.9	-5.6	98.2*
COC(=O)c1ccc(CN2[C@H](C(=O)OC)C[C@@]3(O)[C@@H](O)[C@@H](O)[C@@H](O)C[C@@H]23)cc1	162.5	6.3	·
Cc1ccc(S(=O)(=O)c2ccc([N+](=O)[O-])cn2)cc1	178.5	-14.9	88.5*
COC(=O)c1cc(Cl)c(NC(=O)c2cc3ccccc3o2)cc1OC	181.1	0.8	-1.5
CC1(C)CC(=O)C=C(c2n[nH]nc2C2CC2)C1	·	-0.5	·
O=C(O)CCCN1C(=O)/C(=C\C(Cl)=C\c2ccccc2)SC1=S	190.5	17.7	97.9*
O=C(NCc1ccco1)c1ccc(Oc2ccccc2)cc1	774.9	-4.4	90.5*
O=c1cc(CSc2ccc(Cl)cc2)[nH]c2[nH]n(-c3ccccc3)c(=O)c12	469.4	2.2	84.7*
SMILES	T cell HTS	Glyco luc inh	ALR H2O2 inh
CN(CC(=O)Nc1ccccc1C(=O)Nc1ccccc1)C1CCCCC1	128.6	-7.4	-7.2
CNc1nc(-c2ccc3c(c2)CCN3C(=O)c2ccccc2F)cs1	·	-9.9	·
COc1cc(-c2nc3cnccn3c2Nc2ccc3c(c2)OCCO3)ccc1O	222.0	·	98.7*
CC[C@@H]1CC=C[C@H]2[C@H]1C(=O)N(Cc1ccccc1)[C@H]2c1ccoc1	·	38.2*	·
O=C(Nc1ccc(Nc2ccccc2)cc1)N1CCOCC1	235.8	4.3	99.3*
COc1ccc2c(c1OC)C(=O)OC2C1c2c(cc3c(c2OC)OCO3)CCN1C (stereo not given)	508.5	1.5	2.2
O=C(O)c1cc(O)ccc1N=Nc1ccccc1	159.5	-2.6	2.8
COc1ccc(C(=O)/C=C/c2ccsc2)cc1CSCC(=O)O	378.2	7.5	98.8*
O=c1c2c([nH]c3ccccc13)CCCC2	502.1	0.0	-4.2
O=C(O)c1cnc(-c2ccccc2)nc1Sc1ccccc1	254.0	1.0	1.2
COC(=O)CN1C(=O)C(O)(CC(=O)c2ccc(Br)cc2)c2ccccc21 (stereo not given)	365.7	2.0	96.5*
CCN(CC(=O)Nc1c(F)cccc1F)C(=O)C1CCN(S(=O)(=O)c2ccc(F)cc2)CC1	386.7	-0.9	4.8

Assay outcomes: PubChem BioAssay, several laboratories
